Experimental data: PubChem BioAssay AID492951 (Molecular Libraries Program, Specialized Chemistry Center, …, 2010)
A number with no mark means an inactive call. Activity calls are given as the source filed them.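 How the source made its calls: active means inhibition above 10%; inactive means the rest.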

The compounds below were run against Hexokinase-4 (Homo sapiens) (UniProt P35557) (assay: human glucokinase inhibition, counter-screen for TbHK1 inhibitor project, biochemical, recombinant hGlck (AID 492951)). Details: G6PDH-coupled NADH absorbance 340 nm, at 10 µM; stronger effect = higher value.
Summary of the method: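 Material: Recombinant human glucokinase, G6PDH-coupled | Medium: TEA buffer pH 7.9 with 3.3 mM MgCl2, 0.75 mM NAD+ | Also added: 20 mM glucose as reaction starter, plus 1 mM ATP | Compound dosing: One dose, 10 µM final | Schedule: 10 min preincubation at room temperature | Measured by: A340 of NADH | Repeats: Three replicates per compound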

Hexokinase-4 (Homo sapiens), sequence (P35557 whole entry, looked up): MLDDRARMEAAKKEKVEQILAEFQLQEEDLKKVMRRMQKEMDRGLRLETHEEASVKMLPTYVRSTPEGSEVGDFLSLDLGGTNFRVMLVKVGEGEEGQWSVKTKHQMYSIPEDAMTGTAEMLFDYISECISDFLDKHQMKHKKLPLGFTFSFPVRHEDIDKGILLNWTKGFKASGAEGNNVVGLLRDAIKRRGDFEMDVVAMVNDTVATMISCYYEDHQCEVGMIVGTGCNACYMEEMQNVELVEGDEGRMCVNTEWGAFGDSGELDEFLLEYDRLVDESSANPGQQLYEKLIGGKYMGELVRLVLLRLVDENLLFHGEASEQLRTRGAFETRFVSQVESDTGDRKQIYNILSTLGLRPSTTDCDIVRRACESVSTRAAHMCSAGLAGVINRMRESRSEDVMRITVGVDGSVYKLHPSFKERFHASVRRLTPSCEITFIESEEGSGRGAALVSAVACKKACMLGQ

| Compound | outcome | inhibition |
| --- | --- | --- |
| COc1ccc(C(=O)Nc2cc(F)ccc2C(=O)O)cc1 | inactive |  |
| O=C(Nc1cc(Cl)ccc1C(=O)O)c1ccoc1 | inactive |  |
| COc1ccc(NC(=O)c2ccc(Cl)cc2C(=O)O)cc1 | inactive |  |
| COc1ccc(C(=O)Nc2cc(-c3ccccc3)ccc2C(=O)O)cc1 | inactive |  |
| Cc1ccccc1NC(=O)Cn1sc2ccccc2c1=O | inactive |  |
| Cc1ccc(C(=O)Nc2cc(Cl)ccc2C(=O)O)cc1C | inactive |  |
| O=C(Cn1sc2ccccc2c1=O)Nc1ccc(Br)cc1 |  | 33.8% (active) |
| O=c1c2ccccc2sn1-c1cccc(F)c1 |  | 28.2% (active) |
| O=C(NCc1ccccc1)n1sc2ccccc2c1=O |  | 38.3% (active) |
| N#Cc1ccc2sn(-c3ccccc3)c(=O)c2c1 |  | 4.3% |
| COc1ccc(C(=O)Nc2cc(C(=O)O)ccc2Cl)cc1 | inactive |  |
| CCOc1ccc(C(=O)Nc2cc(Cl)ccc2C(=O)O)cc1 |  | 9.4% |
| Cc1ccc(-n2sc3ccccc3c2=O)cc1 |  | 26.1% (active) |
| CN(Cc1ccccc1)C(=O)Cn1sc2ccccc2c1=O |  | 30.6% (active) |
| CC(C)(C)c1ccc(C(=O)Nc2cc(Cl)ccc2C(=O)O)cc1 | inactive |  |
| CC(C)(C)c1ccc(C(=O)Nc2cc(Br)ccc2C(=O)O)cc1 |  | 26.2% (active) |
| COc1cc(C(=O)Nc2cc(Cl)ccc2C(=O)O)cc(OC)c1OC | inactive |  |
| CC(C)c1cccc(C(=O)Nc2cc(Cl)ccc2C(=O)O)c1 | inactive |  |
| O=c1c2cc(F)ccc2sn1-c1ccccc1 |  | 50.1% (active) |
| CN(C)c1cccc(NC(=O)Cn2sc3ccccc3c2=O)c1 |  | 16.7% (active) |
